≈ marks a conversion by molar mass, not a printed value. Calls of active or inactive are those of the source. The calls are words filed in the database; no cut-off is given here.
Columns and labels:
Aspergillus fumigatus [1] = experiment: Antifungal activity against Aspergillus fumigatus ATCC 204305 assessed as inhibition of fungal growth […] by broth microdilution method; assay type: functional
Candida albicans = experiment: Antifungal activity against Candida albicans ATCC 90028 assessed as inhibition of fungal growth incubated for 24 hrs by broth microdilution method; assay type: functional
Summary of the method: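 Yeast cells were adjusted to about 2 × 10³ CFU/mL and broth microdilution was run for 24 h at 35 °C. Medium was YNB with 2% glucose and complete amino-acid mix, buffered to pH 7.0 with 50 mM MOPS. MIC was the lowest concentration giving >50% growth reduction versus untreated control, read by optical density at 600 nm.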

[2] = Metabolic stability in human liver microsomes assessed as parent compound remaining at 0.5 uM incubated for 30 mins by LC/MS/MS analysis; assay type: ADME, Microsome; settings: read-out: Stability
Summary of the method: (§1)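 Compound at 0.5 μM was incubated with liver microsomes at 0.5 mg protein/mL at 37 °C. Buffer was 50 mM Tris-HCl pH 7.4 with 150 mM KCl, 10 mM MgCl2 and 1 mM NADPH. Reactions were stopped at 0 and 30 min with MeCN/MeOH 1:1. Percent remaining was taken from LC/MS/MS peak area ratio, in duplicate.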

[3] = Metabolic stability in rat liver microsomes assessed as parent compound remaining at 0.5 uM incubated for 30 mins by LC/MS/MS analysis; assay type: ADME, Microsome; settings: read-out: Stability; summary of the method: as §1
Aspergillus fumigatus [4] = experiment: Antifungal activity against Aspergillus fumigatus ATCC 204305 assessed as inhibition of fungal growth incubated for 48 hrs in presence of 50% heat-inactivated bovine serum by broth microdilution method; assay type: functional; settings: ATCC 204305, 48 h, in the assay text read “incubated for 48 hrs” for “incubated for 24 hrs”
Summary of the method: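 Broth microdilution per CLSI M38-A2 with modifications. Conidia at about 1 × 10⁴ CFU/mL were grown for 48 h at 35 °C in YNB with 2% glucose and complete amino-acid mix, buffered to pH 7.0 with 50 mM MOPS. Medium was with or without 50% heat-inactivated bovine serum. MIC was the lowest concentration giving no visible growth.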

Aspergillus fumigatus [5] = experiment: Antifungal activity against Aspergillus fumigatus ATCC 204305 assessed as inhibition of fungal growth incubated for 48 hrs by broth microdilution method; settings: ATCC 204305, 48 h
Aspergillus fumigatus [6] = experiment: Antifungal activity against pan-azole resistant Aspergillus fumigatus SR47013 harbouring Cyp51A Y121F mutant assessed as inhibition of fungal growth incubated for 48 hrs by broth microdilution method; settings: SR47013, 48 h
Mus musculus [7] = experiment: In vivo antifungal activity against Aspergillus fumigatus infected in ICR mouse assessed as log reduction in fungal burden with 18S rRNA in kidney at 30 mg/kg, iv administered at 2 to 50 hrs post-inoculation and measured after 60 hrs by RT-qPCR analysis; assay type: functional
Summary of the method: (§2)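 Male ICR mice (5 weeks) were immunosuppressed with intraperitoneal cyclophosphamide, 150 mg/kg on day −4 and 100 mg/kg on day −1. Mice were infected intravenously with about 1.5 × 10⁵ conidia in saline. Tail-vein dosing was at 2, 16, 21, 26, 40, 45 and 50 h, in 5% DMSO/5% Cremophor EL/4% glucose or 5% glucose. Samples were taken at 60 h, five mice per group, and analysed by Dunnett's test against untreated controls.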

Mus musculus [8] = experiment: In vivo antifungal activity against Aspergillus fumigatus infected in ICR mouse assessed as reduction in serum-galactomannan at 30 mg/kg, iv administered at 2 to 50 hrs post-inoculation and measured after 60 hrs by GM analysis; assay type: functional, organism-based; summary of the method: as §2
[9] = Unbound fraction in Sprague-Dawley rat at 0.5 mg/kg, iv measured upto 1440 mins by LC/MS/MS analysis; assay type: ADME, organism-based; settings: in vivo
[10] = Clearance in Sprague-Dawley rat at 0.5 mg/kg, iv measured upto 1440 mins by LC/MS/MS analysis; assay type: ADME, organism-based; settings: in vivo
[11] = Volume of distribution at steady state in Sprague-Dawley rat at 0.5 mg/kg, iv measured upto 1440 mins by LC/MS/MS analysis; assay type: ADME, organism-based; settings: in vivo, read-out: Vdss

Structure (SMILES) | MIC50 (Aspergillus fumigatus [1]) | MIC50 (Candida albicans) | remaining at 0.5 h, 0.5 µM [2] | remaining at 0.5 h, 0.5 µM [3] | MIC50 (Aspergillus fumigatus [4]) | MIC (Aspergillus fumigatus [5]) | also measured
Cc1ccc(Oc2ccccc2-c2cnc(N=C3NCCCN3)s2)c(C)c1 | > 16 µg/mL | > 16 µg/mL |  |  |  |  | 
CC[C@@H]([C@H](C)O)n1ncn(-c2ccc(N3CCN(c4ccc(OC[C@@H]5CO[C@@](Cn6cncn6)(c6ccc(F)cc6F)C5)cc4)CC3)cc2)c1=O [POSACONAZOLE] |  |  |  |  |  | 0.063 µg/mL (≈ 0.0899 µM) | MIC50 (Aspergillus fumigatus [6]): 4 µg/mL (≈ 5.71 µM)
Cc1ccc(Oc2ccccc2-c2csc(N=C3NCCCN3)n2)c(C)c1 [ABAFUNGIN] | 2 µg/mL (≈ 5.28 µM) | < 0.063 µg/mL | 64% | 0.2% |  |  | Activity (Mus musculus [7]): inactive; Activity (Mus musculus [8]): inactive; fraction unbound at 24 h [9]: < 0.001; clearance [10]: 51.4 mL/min/kg; Vd [11]: 4.92 L/kg; MIC50 (Aspergillus fumigatus [6]): 2 µg/mL (≈ 5.28 µM)
Cc1ccc(Oc2ccccc2-c2csc(Nc3ncccn3)n2)c(C)c1 | > 16 µg/mL | > 16 µg/mL |  |  |  |  | 
CNC(=Nc1nc(-c2ccccc2Oc2ccc(C)cc2C)cs1)NC | > 16 µg/mL | > 16 µg/mL |  |  |  |  | 
Cc1ccc(Oc2ccccc2-c2csc(N=C3NCCN3)n2)c(C)c1 | > 16 µg/mL | 0.5 µg/mL (≈ 1.37 µM) |  |  |  |  | 
CCC(C)n1ncn(-c2ccc(N3CCN(c4ccc(OCC5COC(Cn6cncn6)(c6ccc(Cl)cc6Cl)O5)cc4)CC3)cc2)c1=O (stereo unspecified) [ITRACONAZOLE] |  |  |  |  |  | 0.25 µg/mL (≈ 0.354 µM) | MIC50 (Aspergillus fumigatus [6]): > 16 µg/mL

Now from value to molecule, other results behind:

MIC50 (Aspergillus fumigatus [1]) | MIC50 (Candida albicans) | remaining at 0.5 h, 0.5 µM [2] | remaining at 0.5 h, 0.5 µM [3] | MIC50 (Aspergillus fumigatus [4]) | MIC (Aspergillus fumigatus [5]) | Structure (SMILES) | also measured
 |  | 85% | 47% | 16 µg/mL | 4 µg/mL (≈ 9.53 µM) | CS(=O)(=O)c1cccc(-c2nc(-c3csc(N=C4NCCCN4)n3)cs2)c1 | 
0.5 µg/mL (≈ 1.46 µM) | < 0.063 µg/mL | 83% | 31% | 8 µg/mL |  | c1ccc(-c2nc(-c3csc(N=C4NCCCN4)n3)cs2)cc1 | fraction unbound at 24 h [9]: 0.0104; clearance [10]: 33.1 mL/min/kg; Vd [11]: 7.25 L/kg
16 µg/mL (≈ 49.2 µM) | 0.063 µg/mL (≈ 0.194 µM) |  |  |  |  | c1ccc(-c2nc(-c3csc(N=C4NCCCN4)n3)co2)cc1 | 
 |  | 86% | 53% | > 16 µg/mL | 2 µg/mL (≈ 5.59 µM) | Oc1ccc(-c2nc(-c3csc(N=C4NCCCN4)n3)cs2)cc1 | 
 |  | 58% | 9% | 4 µg/mL | 0.5 µg/mL (≈ 1.46 µM) | c1cc(-c2nc(-c3csc(N=C4NCCCN4)n3)cs2)ccn1 | 
4 µg/mL (≈ 11.7 µM) | 0.063 µg/mL (≈ 0.185 µM) | 70% | 30% |  |  | c1ccc(-c2cc(-c3csc(N=C4NCCCN4)n3)cs2)cc1 | 
 |  | 78% | 19% | 2 µg/mL | 0.5 µg/mL (≈ 1.46 µM) | c1cncc(-c2nc(-c3csc(N=C4NCCCN4)n3)cs2)c1 | 
 |  | 30% | 38% | 8 µg/mL | 0.5 µg/mL (≈ 1.4 µM) | Oc1ccccc1-c1nc(-c2csc(N=C3NCCCN3)n2)cs1 | 
